# Source: PubChem BioAssay
# ABCB1 block – ABCB1 efflux pump inhibitors, primary screen, cell-based, multiplex, flow cytometry, ABCG2 counter-screen; ATP-dependent translocase ABCB1 (Homo sapiens), P08183; CCRF-Adr cells, JC-1 efflux; inhibition, % at 6.6 µM; actives 0.067% (n = 190,000); AID 1326, 2008; in the data active = inhibition above about 40%;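 also: 0% = vehicle and 100% = reference inhibitor; higher value means more JC-1 retained so stronger ABCB1 efflux block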
# PMI act satM6P – human PMI activators, high substrate, primary screen, biochemical, fluorescence intensity, near-saturating mannose 6-phosphate | coupled PMI enzyme assay, resazurin fluorescence, 20 min; stronger effect = higher value; 1 = untreated enzyme, 0 = substrate-free blank | activation factor at 20 µM | actives 0.34% (n = 190,000);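 active = activation factor of 2 or more at 20 µM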
#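 Material: human phosphomannose isomerase with PGI, G6PDH, diaphorase coupling enzymes; amount: PMI at 15 ng/mL final; also added: Mannose-6-phosphate 1.0 mM (near-saturating) plus 0.22 mM NADP+; incubation: enzyme reaction with compound 20 min at room temperature; signal: resorufin fluorescence (Ex 544/Em 590 nm) from resazurin via diaphorase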
# ABCG2 block – ABCG2 efflux pump inhibitors, primary screen, multiplex with ABCB1, IgMXP3 cells, flow cytometry; JC-1 efflux; inhibition, % at 6.6 µM; actives 0.1% (n = 190,000); AID 1325, 2008;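 active = inhibition above 80%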;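 also: 0% = DMSO and 100% = nicardipine control wells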
#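 Incubation: cells with compound and JC-1, 10 min at 25 °C, rotating, no wash / Test system: IgMXP3 (ABCG2) plus far-red-tagged CCRF-Adr (ABCB1) cells / Compound dosing: one concentration, 6.6 µM final / Also added: JC-1 fluorescent substrate / Evaluation: efflux inhibition in percent versus controls / Detection: flow cytometry, 530 nm JC-1 signal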
# ROMK mod – ROMK potassium channel modulators, primary screen, cell-based, thallium flux, MLSMR library; ATP-sensitive inward rectifier potassium channel 1 (Homo sapiens), P48048; Tet-inducible ROMK, thallium flux fluorescence; actives lie on both sides; B-score at 10 µM; actives 2% (n = 130,000);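 active = signal ratio slope over the read window, or its plate-corrected B-score, at least 3 SD from the plate mean, either direction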;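 also: B-score of the F/F0 ratio slope over 7 to 12 s after thallium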
# Target sequence (P48048 whole entry, looked up): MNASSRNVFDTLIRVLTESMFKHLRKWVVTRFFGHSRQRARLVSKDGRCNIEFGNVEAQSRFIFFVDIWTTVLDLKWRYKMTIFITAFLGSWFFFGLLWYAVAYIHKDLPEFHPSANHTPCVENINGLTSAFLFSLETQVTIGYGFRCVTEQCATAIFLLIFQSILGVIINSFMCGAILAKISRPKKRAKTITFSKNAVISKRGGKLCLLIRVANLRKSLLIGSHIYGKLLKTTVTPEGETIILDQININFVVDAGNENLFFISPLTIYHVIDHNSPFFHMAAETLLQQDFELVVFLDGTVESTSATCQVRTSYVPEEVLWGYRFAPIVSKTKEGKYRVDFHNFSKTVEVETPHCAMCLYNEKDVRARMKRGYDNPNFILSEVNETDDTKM
# KCC2 mod – KCC2 cotransporter modulators, thallium flux, primary screen, cell-based, HEK293 KCC2, FluoZin-2 fluorescence, MLSMR. B-score of Tl+ flux slope (higher = more flux/activation; lower = inhibition) at 10 µM. Solute carrier family 12 member 5 (Homo sapiens), Q9H2X9. actives 2.2% (n = 190,000). KCC2 cells, thallium flux FluoZin-2 fluorescence. AID 1456, 2008;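 active = thallium flux slope and its plate-corrected score both differing from the plate sample mean at a set confidence after two filtering rounds, in either direction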;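 also: slope of fluorescence scaled to starting intensity during 10 to 20 s after thallium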
# PMI act – activators of human PMI, primary screen, biochemical, fluorescence intensity, near-Km mannose 6-phosphate; Mannose-6-phosphate isomerase (Homo sapiens), P34949; purified human PMI, coupled resazurin fluorescence, 20 min; stronger effect = higher value; 1 = vehicle control, 0 substrate-free wells; activation factor at 20 µM; actives 0.005% (n = 190,000);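 active = activation factor of 2 or more at 20 µM, relative to plate controls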
# An asterisk follows results filed as active; nt = no result given. Compounds with a hit are over-represented: about 3.3% of the library has one in this group of screens.
SMILES,ABCB1 block,PMI act satM6P,ABCG2 block,ROMK mod,KCC2 mod,PMI act
Cc1cc(=S)cc(C)n1CCCO,0,2*,1,nt,1.1,1.4
N#CC(c1ccccc1)N(CCCCl)C(=O)c1ccccc1 (centres undefined),1,1.1,8,0.91,-0.39,1
COc1ccc(CC2(CO)CCN(S(=O)(=O)c3sccc3C)CC2)cc1,0,1,0,-1.2,-0.86,0.9
CC[n+]1c(/C=C2\C=C(C)CC(C)(C)C2)sc2ccccc21,-1,1.7,21,-0.3,-0.75,1.2
CC1(C)CC(=O)c2cc(C(=O)Nn3cnnc3)c(=O)n(-c3ccccc3)c2C1,1,1,3,1.3,nt,1
CCN(CC)P(=O)(Nc1ccc(C)cc1Br)c1ccc(N(C)C)cc1NC(=O)c1ccco1 (centres undefined),3,0.5,0,nt,0.0026,0.7
CCN(CC)c1ccc(-c2nn3c(-c4ccccc4OC)nnc3s2)cc1,2,0.9,5,3.9*,-1.4,0.9
CCOc1ccc(-n2c(C)nc(O)c2N=Nc2ccccc2)cc1,2,0.8,16,1.1,1.5,0.9
CCOC(=O)C(=O)N/N=C(/c1ccccc1)c1ccc(OC)cc1,nt,nt,nt,nt,-0.72,nt
Cc1c(N=Cc2nc3ccccc3n2C)c(=O)n(-c2ccccc2)n1C,2,1.2,90*,nt,-0.23,1.1
O=C(O)Cc1ccc2oc(-c3cccnc3)nc2c1,0,1.1,0,-0.47,nt,1.1
Cc1ccccc1N/N=C/c1sc(=O)n(Cc2cccc(C(=O)O)c2)c1Cl,nt,nt,nt,nt,-2.8,nt
CC(=O)N1CCN(CC(=O)c2ccc(Br)cc2)CC1,0,2.4*,1,nt,1.1,1.8
Cc1cccc(CSc2cccc3cccnc23)c1,0,1,4,nt,19*,1
CCCN(CCC)S(=O)(=O)c1ccc(C(=O)Nc2nnc(-c3cccc(OC)c3)o2)cc1,0,1.2,-1,0.041,15*,1.3
Nc1ccccc1C(=O)NNC(=O)C(=O)/C=C(\O)c1ccccc1,nt,nt,nt,nt,1.1,nt
N=c1n(CCN2CCOCC2)c2ccccc2n1CC(=O)c1ccc(Cl)c(Cl)c1,1,1.6,5,-4.9*,0.004,1.3
CCOC(=O)N1CCC2(CC1)C(C#N)=C(N)Oc1c2c(C)nn1-c1cccc(Cl)c1,0,2*,0,nt,-0.34,1.5
S=C(Nc1ccccc1)Nc1ccc(Br)cc1,nt,nt,nt,nt,0.55,nt
CC(C)N(CCc1ccncc1)C(=S)Nc1cccc(Cl)c1,0,0.9,1,-0.99,0.84,0.9
CCn1c2ccccc2n2c(=O)c(=O)n(CC(=O)Nc3ccc(C(C)C)cc3)nc12,1,0.9,3,0.89,-0.014,0.8
Cc1cccc2sc(NNC(=O)c3ccc(S(=O)(=O)N4CCc5ccccc5C4)cc3)nc12,-1,2.1*,-2,0.85,-0.57,1.7
CCC(C)c1ccc(OCCn2ccnc2)cc1 (centres undefined),nt,1,nt,-0.053,-0.033,1.1
CCc1ccc2oc(-c3ccc(OC)cc3)cc(=Nc3cccc(C(=O)O)c3)c2c1,0,0.8,4,2.3*,-7.2*,1
CCN(CC)S(=O)(=O)c1cccc2cccnc12,1,1,2,-0.02,0.37,1
SMILES,ABCB1 block,PMI act satM6P,ABCG2 block,ROMK mod,KCC2 mod,PMI act
CSc1n[nH]c2nc3c(c(=O)n12)C1(CCCC1)Cc1ccccc1-3,0,2.2*,-1,-0.79,-1.5,1.6
CCOC(=O)CSC1=NC(=O)/C(=C/c2ccc(OC)cc2)S1,1,1.1,1,nt,0.22,0.9
Cc1ccc(/C=C2\SC(=S)N(C(Cc3ccccc3)C(=O)O)C2=O)cc1 (centres undefined),0,0.8,9,-3*,-3.5*,0.9
COc1ccc(S(=O)(=O)N2CCC(C(=O)N3CCc4ccccc4C3)CC2)cc1,1,1,3,nt,-4*,1.1
c1ccc(N2CCN(Cc3ccnc4ccccc34)CC2)cc1,0,2*,2,-0.88,-1.1,1.5
CCC1(C)NC(=O)N(CC(=O)N2N=C(c3ccccc3)CC2c2ccc(OC)cc2)C1=O (centres undefined),1,0.8,3,nt,-0.0015,0.8
O=C(NC(=S)Nc1ccc(N2CCCCC2)cc1)c1ccco1,0,1,3,nt,72*,0.8
S=C1Nc2ccccc2Sc2ccc(Cl)cc21,-1,1,-5,1.5,16*,1
Cc1c(C(=O)NC(=S)NCC(C)C)oc2ccccc12,0,0.9,0,-0.38,2,0.9
O=C(O)CCn1cc(/C=N/O)c(-c2cccc([N+](=O)[O-])c2)n1,1,1.1,5,-0.037,1.2,1.3
Fc1ccc(NC(=S)N/N=C/c2ccc(F)c(F)c2)c(F)c1,0,1.1,0,0.91,20*,1.1
COc1ccc(CNc2nc(-c3cccnc3)nn2C(C)=O)cc1,-1,1,8,0.82,-1,1
O=C(NC(=S)Nc1ccccc1N1CCCCC1)c1ccco1,0,0.9,7,nt,20*,0.8
Cc1sc2nc(SCc3ccccc3)n(Cc3ccco3)c(=O)c2c1C,1,0.9,2,nt,0.23,0.9
O=C(Nc1ccccc1C(=O)N/N=C/c1ccco1)c1ccccc1,0,0.9,-2,0.2,7.8*,1.1
COC(=O)[C@H](CCSC)NC(=O)Nc1ccc(C(C)C)cc1,0,1,2,-0.39,-0.56,1
CCOC(=O)C1CCN(C(=O)c2cnn3c(C)cc(C)nc23)CC1,0,1,2,nt,1,1
O=C(CN1CCN(CC(=O)Nc2ccccn2)CC1)Nc1ccccn1,1,1.1,1,nt,-4.3*,1
C/C(=N\NC(=S)NC(C)C)c1ccc(Cl)s1,-1,1,-7,nt,24*,0.9
CCOC(=O)Cc1csc(NC(=O)Cc2ccc([N+](=O)[O-])cc2)n1,1,1.1,5,0.28,0.47,1
Fc1ccc(NC(=S)N2CCN(C/C=C/c3ccccc3)CC2)c(F)c1,0,1,-1,1.2,-1.8,1
CC1(CCc2ccccc2)NC(=O)N(CC(=O)N2CC(=O)Nc3ccccc32)C1=O (centres undefined),nt,nt,nt,-0.045,-0.019,nt
